One experiment concerns HaCaT. Briefly: Cytotoxicity against human HaCaT cells assessed as cell growth inhibition incubated for 72 hrs by MTT assay. The experiment is classed as functional, cell-based. (Tetrazolium assays rely on reduction of a dye to a coloured formazan, in cell work by metabolically active cells.)
Another experiment concerns B16. Briefly: Cytotoxicity against mouse B16 cells assessed as cell growth inhibition incubated for 72 hrs by MTT assay. The format is functional, cell-based. The conditions noted are these: B16, 72 h.
The next experiment relates to Caco-2. Briefly: Cytotoxicity against human Caco2 cells assessed as cell growth inhibition. The experiment is classed as functional, cell-based.
The next experiment has as its system PC-3. Nature of the experiment: Cytotoxicity against human PC3 cells assessed as cell growth inhibition. The experiment is classed as functional, cell-based. In outline: (§1)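 Inhibition of proliferation tested on a panel of human lines: Huh7D12 (differentiated hepatocellular carcinoma), Caco 2 (differentiating colorectal adenocarcinoma), MDA-MB-231 (breast carcinoma), HCT-116 (actively proliferating colorectal carcinoma), PC3 (prostate carcinoma) and NCI-H2 (lung carcinoma). Diploid skin fibroblasts served as the normal control line. Result reported as IC50.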

A short description of experiment [1]: Cytotoxicity against human Huh7D12 cells assessed as cell growth inhibition. The note with it: Huh-7D12. The format is functional, cell-based.
The next experiment relates to HCT-116. Briefly: Cytotoxicity against human HCT116 cells assessed as cell growth inhibition. The format is functional, cell-based. The gist of the method:
as §1

The subject of a further experiment is Fibroblast. Briefly: Cytotoxicity against human Fibroblasts assessed as cell growth inhibition. The experiment is classed as cell-based. The gist of the method:
as §1

The next experiment concerns MDA-MB-231. Briefly: Cytotoxicity against human MDA-MB-231 cells assessed as cell growth inhibition. The experiment is classed as functional, cell-based.
Experiment [2] in a line: Cytotoxicity against human NCI-H2 cells assessed as cell growth inhibition. The experiment is classed as functional, cell-based. In outline:
as §1

Experiment [3] in a line: Antioxidant activity assessed as DPPH radical scavenging activity after 5 mins by spectrophotometric analysis. The experiment is classed as functional. A general note: Loss of DPPH colour is used to gauge radical scavenging.
The nature of experiment [4]: Antioxidant activity assessed as superoxide anion radical scavenging activity after 5 mins by spectrophotometric analysis. The format is functional. The gist of the method:
(§2)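 Nonenzymatic superoxide scavenging read in 96-well plates. Final mixture: NADH 78 μM, NBT 50 μM, PMS 10 μM, test compound at 350, 116, 39 and 13 μM. Reagents in 16 mM Tris-HCl pH 8, compounds in DMSO. After 5 min at room temperature, absorbance at 560 nm against a no-PMS blank. IC50 taken from steady-state percent inhibition per dilution. Ascorbic acid as positive control. Triplicates averaged.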

Experiment [5] is described as follows: Antioxidant activity after 5 mins by NBT assay. The format is functional. In outline: as §2

Drawing on ChEMBL document CHEMBL4431303, “Minor Pyranonaphthoquinones from the Apothecia of the Lichen Ophioparma ventosa” (J Nat Prod, 2016), this text covers IC50 and inhibition for nine compounds.

Values after ≈ are worked out from the molar mass of the structure shown. Active and inactive are the calls of the source. No cut-off for these calls is given here.

With `CC[C@]1(O)C[C@H]2CN(CCc3c([nH]c4ccccc34)[C@@](C(=O)OC)(c3cc4c(cc3OC)N(C=O)[C@H]3[C@@](O)(C(=O)OC)[C@H](OC(C)=O)[C@]5(CC)C=CCN6CC[C@]43[C@@H]65)C2)C1` [VINCRISTINE], the IC50 is 650 nM in the experiment on HaCaT and 500 nM with B16.
`CC(=O)O[C@H]1C(=O)[C@@]2(C)[C@H]([C@H](OC(=O)c3ccccc3)[C@]3(O)C[C@H](OC(=O)[C@H](O)[C@@H](NC(=O)c4ccccc4)c4ccccc4)C(C)=C1C3(C)C)[C@]1(OC(C)=O)CO[C@@H]1C[C@@H]2O` [PACLITAXEL]: the IC50 with Caco-2 was 14 nM; in the experiment on PC-3, 4 nM; in experiment [1], 8 nM; with HCT-116 it was 3 nM; in the experiment with Fibroblast, above 0.25 µM; in the experiment on MDA-MB-231, 21 nM. In experiment [2], the IC50 was 20 nM.
In the case of `CC[C@H](CO)Nc1nc(NCc2ccccc2)c2ncn(C(C)C)c2n1` [SELICICLIB], the figures for the half-inhibitory concentration (IC50) (in the experiment on Fibroblast; in experiment [2]) were 7 µM and 18000 nM, respectively.
Regarding `O=C(O)c1cc(O)c(O)c(O)c1` [GALLIC ACID], in experiment [3], the IC50 came out at 7.2 µg/mL (≈ 42.3 µM).
Regarding `COC1=CC(=O)c2c(O)c3c(c(O)c2C1=O)[C@@H](OC)[C@H](C)OC3=O`, the inhibition result in [4] was “Active”. Besides, the IC50 in experiment [5] was 6.1 µM; in experiment [3], “Not Active”.
As to `COC1=CC(=O)c2c(O)c3c(c(O)c2C1=O)[C@@H]1O[C@@H](C)C[C@@H]1OC3=O`, the IC50 was 50 µM in experiment [4]; 49.9 µM in experiment [5]; above 10000 nM in the experiment on HaCaT; “Not Active” in [3]; above 10000 nM in the experiment on B16.
Regarding `COc1cccc2c1C(=O)c1c(O)c3c(c(O)c1C2=O)C[C@@](O)(C(=O)CO)C[C@@H]3O[C@H]1C[C@H](N)[C@H](O)[C@H](C)O1` [DOXORUBICIN], the IC50 turned out to be 530 nM in the experiment on HaCaT; 30 nM in the experiment on Caco-2; 430 nM in the experiment on B16; 90 nM in the experiment with PC-3; 60 nM in experiment [1]; 80 nM in the experiment with HCT-116. Further, the IC50 in the experiment on Fibroblast was determined as 0.04 µM; in the experiment with MDA-MB-231, 30 nM; in experiment [2], 40 nM.
As to `O=C1O[C@H]([C@@H](O)CO)C(O)=C1O` [ASCORBIC ACID], in [4], the inhibition entry is “Active”. The IC50 in [5] was determined as 22.1 µM.
As for `COC1=CC(=O)c2c(O)c3c(c(O)c2C1=O)C[C@H](C)OC3=O`, the inhibition entry in [4] is “Active”. In addition, the IC50 was 1.9 µM in experiment [5]; 14200 nM in the experiment on HaCaT; 4000 nM with Caco-2; above 500 µg/mL in experiment [3]; 2400 nM in the experiment with B16; 4000 nM in the experiment on PC-3. In addition, the IC50 is 3000 nM in experiment [1]; 2600 nM with HCT-116; 4 µM in the experiment on Fibroblast; 10000 nM with MDA-MB-231; 2500 nM in [2].

What is called IC50 is the concentration needed to halve the response being measured.
